Data as given in ChEMBL document CHEMBL1138226, “Biological mechanisms of action of novel C-10 non-acetal trioxane dimers in prostate cancer cell lines” (2006).
Calls of active or inactive are those of the source. The calls are words filed in the database; no cut-off is given here.

Experiments:
TRAMP-C1A = assay: Growth inhibition of mouse C1A cells after 72 hrs by MTT assay; assay type: functional
Procedure, shortened: (§1)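 Seeded overnight at C1A 2500, C2H 1500 or LNCaP 10,000 cells/well, then exposed to a range of concentrations or ethanol vehicle for 72 h. MTT added for 4 h, cells solubilized in 20% SDS/0.02 N HCl, absorbance read at 570 nm. Concentration for 50% growth inhibition (GI50) calculated. Replicate wells ± SD; ≥3 independent experiments.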

TRAMP-C2H [1] = assay: Growth inhibition of mouse C2H cells after 72 hrs by MTT assay; assay type: functional; procedure, shortened: as §1
LNCaP [2] = assay: Growth inhibition of human LNCaP cells after 72 hrs by MTT assay; assay type: functional; procedure, shortened: as §1
LNCaP [3] = assay: Decrease in CDK4 expression in LNCaP cells at 50 nM after 72 hrs by Western blot analysis; assay type: functional, Homo sapiens; design: scale not given: the % may be the effect or the level left
Procedure, shortened: (§2)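 Sub-confluent LNCaP cells given 50 nM or ethanol vehicle for 72 h. Lysed in Triton X-100/SDS buffer with protease and phosphatase inhibitors, run on SDS-PAGE, blotted to PVDF, probed overnight at 4 °C, detected by HRP chemiluminescence. Bands quantified by densitometry, normalized to actin and expressed relative to control.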

LNCaP [4] = assay: Increase in CDK6 expression in LNCaP cells at 50 nM after 72 hrs by Western blot analysis; assay type: functional, cell-based; details: Homo sapiens; procedure, shortened: as §2
LNCaP [5] = assay: Inhibition of cyclin D1 expression in LNCaP cells at 50 nM after 72 hrs by Western blot analysis; assay type: functional, cell-based; details: Homo sapiens; procedure, shortened: as §2
LNCaP [6] = assay: Inhibition of CDK2 expression in LNCaP cells at 50 nM after 72 hrs by Western blot analysis; assay type: functional, cell-based; details: Homo sapiens; procedure, shortened: as §2
[7] = target: Cyclin-dependent kinase 2 (Homo sapiens) (UniProt P24941); assay: Inhibition of CDK2 kinase activity assessed as decrease in histone H1 phosphorylation in LNCaP cells at 50 nM after 72 hrs by Western blot analysis; assay type: functional, cell-based
Procedure, shortened: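 LNCaP cells given 50 nM or vehicle for 72 h, lysed in NP40 buffer. Lysate (100 μg) immunoprecipitated overnight at 4 °C with cdk2 antibody on protein A/G beads. Beads incubated 30 min at 30 °C with 2 μg histone H1, 20 μM ATP and 5 μCi [γ-32P]ATP. Reaction resolved by SDS-PAGE and phospho-H1 detected by autoradiography, with cdk2 immunoblot alongside.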

LNCaP [8] = assay: Decrease in Cyclin E expression in LNCaP cells at 50 nM after 72 hrs by Western blot analysis; assay type: functional, cell-based; details: Homo sapiens; procedure, shortened: as §2
LNCaP [9] = assay: Cell cycle arrest in LNCaP cells by accumulation at G1/S phase at 50 nM after 72 hrs by PI staining; assay type: functional, cell-based; details: Homo sapiens
Procedure, shortened: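 Sub-confluent LNCaP cells given vehicle (ethanol) or 50 nM for 72 h. Cells fixed in ice-cold 70% ethanol at 4 °C for ≥30 min, then stained with PI (10 μg/mL) plus RNase A (100 μg/mL) for 30 min in the dark. Phase distribution read by flow cytometry. Mean of three independent experiments ± SEM.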

LNCaP [10] = assay: Increase in p21 expression in LNCaP cells at 50 nM after 72 hrs relative to control by Western blot analysis; assay type: functional, Homo sapiens; procedure, shortened: as §2
LNCaP [11] = assay: Increase in p27 expression in LNCaP cells at 50 nM after 72 hrs relative to control by Western blot analysis; assay type: functional, Homo sapiens; procedure, shortened: as §2
LNCaP [12] = assay: Increase in p53 expression in LNCaP cells at 50 nM after 72 hrs relative to control by Western blot analysis; assay type: functional, cell-based; details: Homo sapiens; procedure, shortened: as §2
LNCaP [13] = assay: Induction of early apoptosis in LNCaP cells at 50 nM after 72 hrs relative to control by V-PE/7-AAD staining; assay type: functional, Homo sapiens
Procedure, shortened: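 Sub-confluent LNCaP cells given 50 nM or vehicle for 72 h, trypsinized, washed in cold PBS, stained with annexin V-PE and 7-AAD for 15 min in the dark, analysed by flow cytometry. Early apoptosis = annexin V-positive only. Reported as fold over control ± SEM; ANOVA.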

LNCaP [14] = assay: Increase in bax expression in LNCaP cells at 50 nM after 72 hrs by Western blot analysis; assay type: functional, cell-based; details: Homo sapiens; procedure, shortened: as §2
LNCaP [15] = assay: Decrease in Bcl2 expression in LNCaP cells at 50 nM after 72 hrs by Western blot analysis; assay type: functional, cell-based; details: Homo sapiens; procedure, shortened: as §2
TRAMP-C2H [16] = assay: Inhibition of DNA synthesis in mouse C2H cells at 50 nM after 72 hrs by BrdU incorporation assay; assay type: functional; design: scale not given: the % may be the effect or the level left
Procedure, shortened: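 Sub-confluent C2H cells given 50 nM or vehicle for 72 h, labelled with BrdU for 4 h, incorporation measured by colorimetric BrdU ELISA at 370 nm. Expressed as % of control ± SEM; ANOVA.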

LNCaP [17] = assay: Inhibition of DNA synthesis in human LNCaP cells at 50 nM after 72 hrs by BrdU incorporation assay; assay type: functional; design: scale not given: the % may be the effect or the level left
Procedure, shortened: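 LNCaP cells given 50 nM or vehicle for 72 h, pulsed 30 min with 100 μg/mL BrdU plus 1 μg/mL FdU. Cells fixed, DNA denatured with 2 N HCl, neutralized with borate pH 8.5, stained with anti-BrdU and Alexa 488 secondary plus PI, then read by flow cytometry. Normalized to control ± SEM; ANOVA.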

LNCaP [18] = assay: Growth inhibition of human LNCaP cells at 100 nM after 72 hrs by MTT assay; assay type: functional; procedure, shortened: as §1
LNCaP [19] = assay: Cell cycle arrest in LNCaP cells by accumulation at G2/M phase at 50 nM after 72 hrs by PI staining; assay type: functional, cell-based; details: Homo sapiens
Procedure, shortened: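 Sub-confluent LNCaP (RPMI, 10% FBS, 37 °C, 5% CO2) exposed to 50 nM or ethanol vehicle (≤0.002%) for 72 h; harvested, fixed in ice-cold 70% ethanol ≥30 min at 4 °C; ~10^6 cells stained with PI (10 μg/mL) plus RNase A (100 μg/mL) 30 min in dark; FACS; % cells in G0/G1, S, G2/M, mean of three independent experiments ± SEM.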

LNCaP [20] = assay: Induction of late apoptosis in LNCaP cells at 50 nM after 72 hrs relative to control by V-PE/7-AAD staining; assay type: functional, cell-based; details: Homo sapiens
Procedure, shortened: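 Sub-confluent LNCaP treated 72 h with 50 nM or ethanol vehicle; trypsinized, washed twice in ice-cold PBS, stained with annexin V-PE and 7-AAD 15 min in dark, analysed by FACS; late stage scored as annexin V plus 7-AAD positive; mean fold increase ± SEM normalized to control (=1.0), ANOVA.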

| Compound | GI50 (TRAMP-C1A) [nM] | GI50 (TRAMP-C2H [1]) [nM] | GI50 (LNCaP [2]) [nM] | Activity (LNCaP [3]) [%] | Activity (LNCaP [4]) | Activity (LNCaP [5]) | Activity (LNCaP [6]) | Activity [7] | Activity (LNCaP [8]) | Activity (LNCaP [9]) | Activity (LNCaP [10]) | Activity (LNCaP [11]) | Activity (LNCaP [12]) | Activity (LNCaP [13]) | Activity (LNCaP [14]) | Activity (LNCaP [15]) | inhibition at 0.1 µM (LNCaP [18]) [%] | also measured |
| --- | --- | --- | --- | --- | --- | --- | --- | --- | --- | --- | --- | --- | --- | --- | --- | --- | --- | --- |
| C[C@H]1[C@@H](CC(COP(=O)(Oc2ccccc2)Oc2ccccc2)C[C@H]2O[C@@H]3O[C@@]4(C)CC[C@H]5[C@H](C)CC[C@@H]([C@H]2C)[C@@]35OO4)O[C@@H]2O[C@@]3(C)CC[C@H]4[C@H](C)CC[C@@H]1[C@@]24OO3 (stereo not given in full) | 31.9 | 44.8 | 34.4 | 10 | Active | Active | Active | Active | Active | Active | 9 | 6.5 | inactive | 4 | Active | Active | – | – |
| C[C@H]1[C@@H](CC(CNc2ccccc2)C[C@H]2O[C@@H]3O[C@@]4(C)CC[C@H]5[C@H](C)CC[C@@H]([C@H]2C)[C@@]35OO4)O[C@@H]2O[C@@]3(C)CC[C@H]4[C@H](C)CC[C@@H]1[C@@]24OO3 (stereo not given in full) | 18 | 17 | 17.9 | 10 | Active | Active | Active | Active | Active | Active | 9 | 6.5 | inactive | 4 | Active | Active | 97 | Activity (TRAMP-C2H [16]): >90%; Activity (LNCaP [17]): >90% |
| CCOP(=O)(OCC)OCC(C[C@H]1O[C@@H]2O[C@@]3(C)CC[C@H]4[C@H](C)CC[C@@H]([C@H]1C)[C@@]24OO3)C[C@H]1O[C@@H]2O[C@@]3(C)CC[C@H]4[C@H](C)CC[C@@H]([C@H]1C)[C@@]24OO3 (stereo not given in full) | 42.2 | 39.4 | 36.3 | 10 | – | Active | Active | Active | Active | Active | 9 | 6.5 | inactive | 4 | Active | – | – | – |
| COc1cccc2c1C(=O)c1c(O)c3c(c(O)c1C2=O)C[C@@](O)(C(=O)CO)C[C@@H]3O[C@H]1C[C@H](N)[C@H](O)[C@H](C)O1 [DOXORUBICIN] | 20.4 | 15.8 | 45.3 | – | – | – | – | – | – | – | – | – | – | – | – | – | 69 | Activity (LNCaP [19]): Active; Activity (LNCaP [20]): Active |
